We go through 16 compounds from ChEMBL document CHEMBL1811838, “Antimalarial activity of natural and synthetic prodiginines” (J Med Chem, 2011).

Molecules are shown by their SMILES. Some results are limits rather than exact numbers.

The test system of the first data set is Plasmodium falciparum. As to the kind of experiment: Antimalarial activity Plasmodium falciparum D6 after 72 hrs by SYBR Green I based fluorescence assay. Conditions: D6, 72 h. The class given is functional, organism-based. In short, it runs like this: (§1)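 P. falciparum (D6 pansensitive; Dd2 MDR) cultured under standard conditions and grown 72 h with varying compound concentrations, chloroquine positive control or no drug, each condition in quadruplicate. Growth measured by SYBR Green I fluorescence with minor modifications; IC50 = concentration inhibiting growth by 50%.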
`COC1=CC(c2ccc[nH]2)=N/C1=C\c1[nH]ccc1Cc1ccc(Cl)cc1` gave an IC50 of 65 nM.
For the compound `COC1=CC(c2ccc[nH]2)=N/C1=C\c1[nH]c(Cc2ccc(Br)cc2)cc1Cc1ccc(Cl)cc1`, the midpoint of inhibition, the IC50, lay at 8.3 nM.
The compound `CCCCCCCCc1cc(CCCCCCC)[nH]c1/C=C1\N=C(c2ccc[nH]2)C=C1OC` had an IC50 of 6.2 nM.
In turn, `CCCCc1ccc(/C=C2\N=C(c3ccc[nH]3)C=C2OC)[nH]1` yielded an IC50 of 1780 nM.
`COC1=CC(c2ccc[nH]2)=N/C1=C\c1[nH]c(Cc2ccccc2Cl)cc1Cc1ccccc1Cl` yielded an IC50 of 3.6 nM.
For the compound `CCCc1cc(CCC2CCCCC2)c(/C=C2\N=C(c3ccc[nH]3)C=C2OC)[nH]1`, the IC50 was 1.7 nM.
`CCCCCCCCc1cc(Cc2ccc(Cl)cc2)c(/C=C2\N=C(c3ccc[nH]3)C=C2OC)[nH]1` registered an IC50 of 16 nM.
As for `COC1=CC(c2ccc[nH]2)=N/C1=C\c1[nH]c(Cc2ccc(Cl)cc2Cl)cc1Cc1ccc(Cl)cc1Cl`, the IC50 was 12.6 nM.
In turn, `COC1=CC(c2ccc[nH]2)=N/C1=C\c1[nH]c(Cc2ccc(Br)cc2)cc1Cc1ccc(Br)cc1` showed an IC50 of 14 nM.
For the compound `CCCc1cc(Cc2ccc(Cl)cc2)c(/C=C2\N=C(c3ccc[nH]3)C=C2OC)[nH]1`, the IC50 turned out to be 3 nM.
Same read-out and setting: with `COC1=CC(c2ccc[nH]2)=N/C1=C\c1[nH]c(Cc2ccc(Br)cc2)cc1Cc1ccc(F)cc1` the figure was 5.7 nM.
`COC1=CC(c2ccc[nH]2)=N/C1=C\c1[nH]c(Cc2ccc(F)cc2)cc1Cc1ccc(F)cc1` showed an IC50 of 5.6 nM.
`CCCCCCCCc1ccc(/C=C2\N=C(c3ccc[nH]3)C=C2OC)[nH]1`: the IC50 turned out to be 80 nM.
On to `CCCCCCCCc1cc(Cc2ccc(Br)cc2)c(/C=C2\N=C(c3ccc[nH]3)C=C2OC)[nH]1`, for which the IC50 was determined as 4 nM.
On the same count and under the same terms, the value for `CCCCCCc1cc(CCC)c(/C=C2\N=C(c3ccc[nH]3)C=C2OC)[nH]1` was 4.5 nM; that for `COC1=CC(c2ccc[nH]2)=N/C1=C\c1[nH]c(CCC2CCCCC2)cc1CCC1CCCCC1` was 5.3 nM.

Another data set deals with Plasmodium falciparum. As to the kind of experiment: Antimalarial activity multidrug-resistant Plasmodium falciparum Dd2 after 72 hrs by SYBR Green I based fluorescence assay. The class given is functional, organism-based. Conditions: Dd2, 72 h. In a few lines:
as §1
In turn, `COC1=CC(c2ccc[nH]2)=N/C1=C\c1[nH]ccc1Cc1ccc(Cl)cc1` returned an IC50 of 81 nM.
The compound `COC1=CC(c2ccc[nH]2)=N/C1=C\c1[nH]c(Cc2ccc(Br)cc2)cc1Cc1ccc(Cl)cc1` displayed a 50% inhibitory concentration (IC50) of 7.7 nM.
In the case of `CCCCCCCCc1cc(CCCCCCC)[nH]c1/C=C1\N=C(c2ccc[nH]2)C=C1OC`, the IC50 was 2.9 nM.
For `CCCCc1ccc(/C=C2\N=C(c3ccc[nH]3)C=C2OC)[nH]1`, the IC50 worked out at 1590 nM.
Still for that read-out and setting: with `COC1=CC(c2ccc[nH]2)=N/C1=C\c1[nH]c(Cc2ccccc2Cl)cc1Cc1ccccc1Cl` the figure was 4.9 nM.
Same read-out and setting: with `CCCc1cc(CCC2CCCCC2)c(/C=C2\N=C(c3ccc[nH]3)C=C2OC)[nH]1` the figure was 1.3 nM; with `CCCCCCCCc1cc(Cc2ccc(Cl)cc2)c(/C=C2\N=C(c3ccc[nH]3)C=C2OC)[nH]1`, 12 nM.
In turn, `COC1=CC(c2ccc[nH]2)=N/C1=C\c1[nH]c(Cc2ccc(Cl)cc2Cl)cc1Cc1ccc(Cl)cc1Cl` registered an IC50 of 11 nM.
On the same count and under the same terms, the value for `COC1=CC(c2ccc[nH]2)=N/C1=C\c1[nH]c(Cc2ccc(Br)cc2)cc1Cc1ccc(Br)cc1` was 11 nM; that for `CCCc1cc(Cc2ccc(Cl)cc2)c(/C=C2\N=C(c3ccc[nH]3)C=C2OC)[nH]1` was 2.6 nM.
For the compound `COC1=CC(c2ccc[nH]2)=N/C1=C\c1[nH]c(Cc2ccc(Br)cc2)cc1Cc1ccc(F)cc1`, the IC50 amounted to 5.1 nM.
Regarding `COC1=CC(c2ccc[nH]2)=N/C1=C\c1[nH]c(Cc2ccc(F)cc2)cc1Cc1ccc(F)cc1`, the concentration for half-maximal inhibition (IC50) came to 5.7 nM.
As for `CCCCCCCCc1ccc(/C=C2\N=C(c3ccc[nH]3)C=C2OC)[nH]1`, half-maximal inhibition (IC50) was put at 130 nM.
`CCCCCCCCc1cc(Cc2ccc(Br)cc2)c(/C=C2\N=C(c3ccc[nH]3)C=C2OC)[nH]1` returned an IC50 of 2.9 nM.
The same measure, in the same setting: the value for `CCCCCCc1cc(CCC)c(/C=C2\N=C(c3ccc[nH]3)C=C2OC)[nH]1` was 4 nM; that for `COC1=CC(c2ccc[nH]2)=N/C1=C\c1[nH]c(CCC2CCCCC2)cc1CCC1CCCCC1` was 3.5 nM.

System in another data set: not listed separately
The data set is described as follows: Toxicity in C57BL/6J mouse splenic lymphocytes after 72 hrs by Alamar blue Assay. The data set is classed as cell-based. Particulars: splenic lymphocyte. In a few lines:
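Splenic lymphocytes from C57BL/6J mice washed, then stimulated with 1 μg/mL concanavalin A in RPMI/10% FBS with 50 μM β-mercaptoethanol. Seeded at 2 × 10^5 cells/well with serially diluted compound for 72 h at 37 °C, 5% CO2. Resazurin added (final 10 μM) for another 24 h; fluorescence read at ex 560/em 590 nm.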
Compound `COC1=CC(c2ccc[nH]2)=N/C1=C\c1[nH]ccc1Cc1ccc(Cl)cc1` yielded an IC50 of less than 125 nM.
Compound `COC1=CC(c2ccc[nH]2)=N/C1=C\c1[nH]c(Cc2ccc(Br)cc2)cc1Cc1ccc(Cl)cc1` had an IC50 of less than 125 nM.
`CCCCCCCCc1cc(CCCCCCC)[nH]c1/C=C1\N=C(c2ccc[nH]2)C=C1OC` showed an IC50 of 3910 nM.
With `CCCCc1ccc(/C=C2\N=C(c3ccc[nH]3)C=C2OC)[nH]1`, the IC50 was less than 125 nM.
`COC1=CC(c2ccc[nH]2)=N/C1=C\c1[nH]c(Cc2ccccc2Cl)cc1Cc1ccccc1Cl` displayed an IC50 of less than 125 nM.
Compound `CCCc1cc(CCC2CCCCC2)c(/C=C2\N=C(c3ccc[nH]3)C=C2OC)[nH]1` gave an IC50 of less than 125 nM.
The same measure, in the same setting: the value for `CCCCCCCCc1cc(Cc2ccc(Cl)cc2)c(/C=C2\N=C(c3ccc[nH]3)C=C2OC)[nH]1` was 1100 nM; that for `COC1=CC(c2ccc[nH]2)=N/C1=C\c1[nH]c(Cc2ccc(Cl)cc2Cl)cc1Cc1ccc(Cl)cc1Cl` was less than 125 nM.
Consider `COC1=CC(c2ccc[nH]2)=N/C1=C\c1[nH]c(Cc2ccc(Br)cc2)cc1Cc1ccc(Br)cc1`, for which the half-maximal inhibitory concentration (IC50) was less than 125 nM.
`CCCc1cc(Cc2ccc(Cl)cc2)c(/C=C2\N=C(c3ccc[nH]3)C=C2OC)[nH]1` yielded an IC50 of less than 125 nM.
Still for that read-out and setting: with `COC1=CC(c2ccc[nH]2)=N/C1=C\c1[nH]c(Cc2ccc(Br)cc2)cc1Cc1ccc(F)cc1` the figure was less than 125 nM; with `COC1=CC(c2ccc[nH]2)=N/C1=C\c1[nH]c(Cc2ccc(F)cc2)cc1Cc1ccc(F)cc1`, less than 125 nM; with `CCCCCCCCc1ccc(/C=C2\N=C(c3ccc[nH]3)C=C2OC)[nH]1`, less than 125 nM.
As for `CCCCCCCCc1cc(Cc2ccc(Br)cc2)c(/C=C2\N=C(c3ccc[nH]3)C=C2OC)[nH]1`, the IC50 is less than 125 nM.
On to `CCCCCCc1cc(CCC)c(/C=C2\N=C(c3ccc[nH]3)C=C2OC)[nH]1`, for which the IC50 is less than 125 nM.
`COC1=CC(c2ccc[nH]2)=N/C1=C\c1[nH]c(CCC2CCCCC2)cc1CCC1CCCCC1` registered an IC50 of less than 125 nM.

The next data set has as its system Plasmodium yoelii. The data set is described as follows: Antimalarial activity Plasmodium yoelii infected in CF-1 mouse assessed as reduction of parasitemia at 25 mg/kg, po qd for 3 days administered 24 hrs after infection measured after 24 hrs last dose relative to control. The class given is functional. The arrangement: scale not given: the % may be the effect or the level left.
Conditions: not given
In a few lines:
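Female outbred CF-1 mice infected iv (tail vein) with 5 × 10^5 P. yoelii Kenya-infected erythrocytes. Groups of five given compound or vehicle alone by gavage in caprylic/capric triglyceride once daily for 3 days starting 24 h post-infection. One day after last dose, Giemsa-stained thin smears scored microscopically for % infected erythrocytes vs untreated controls. Group mean weight day 3 vs day 0. Smear-negative mice followed; parasite-free at 28 days counted cured.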
As for `COC1=CC(c2ccc[nH]2)=N/C1=C\c1[nH]ccc1Cc1ccc(Cl)cc1`, the Activity is recorded as 90%.
For the compound `CCCc1cc(CCC2CCCCC2)c(/C=C2\N=C(c3ccc[nH]3)C=C2OC)[nH]1`, the Activity amounted to 100%.
Turning to `CCCCCCCCc1cc(Cc2ccc(Cl)cc2)c(/C=C2\N=C(c3ccc[nH]3)C=C2OC)[nH]1`, the Activity is recorded as 100%.
Take `CCCc1cc(Cc2ccc(Cl)cc2)c(/C=C2\N=C(c3ccc[nH]3)C=C2OC)[nH]1`: the Activity is given as 100%.

A further data set relates to Mus musculus. The data set is described as follows: Toxicity in Plasmodium yoelii infected CF-1 mouse assessed as weight loss at 5 mg/kg, po qd for 3 days relative to control. Set-up: dose 5 mg/kg, route oral. Particulars: in vivo, 72 h. The data set is classed as organism-based. In short, it runs like this: (§2)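 Female outbred CF-1 mice were infected i.v. via the tail vein with 5 × 10^5 P. yoelii Kenya-infected erythrocytes, in groups of five. Compound or vehicle alone was given by gavage in caprylic/capric triglyceride once daily for 3 days, starting 24 h post-infection. One day after the last dose, Giemsa-stained thin smears were scored by microscopy for % parasitemia versus untreated controls. Group mean weight was recorded as day 3 versus day 0.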
As for `COC1=CC(c2ccc[nH]2)=N/C1=C\c1[nH]ccc1Cc1ccc(Cl)cc1`, the Activity amounted to 101.2%.
As to `CCCc1cc(CCC2CCCCC2)c(/C=C2\N=C(c3ccc[nH]3)C=C2OC)[nH]1`, the Activity is listed as 101.5%.
As to `CCCCCCCCc1cc(Cc2ccc(Cl)cc2)c(/C=C2\N=C(c3ccc[nH]3)C=C2OC)[nH]1`, the Activity was 100.2%.
As to `CCCc1cc(Cc2ccc(Cl)cc2)c(/C=C2\N=C(c3ccc[nH]3)C=C2OC)[nH]1`, the Activity turned out to be 102.9%.

Another data set has as its system Mus musculus. The data set is described as follows: Toxicity in Plasmodium yoelii infected CF-1 mouse assessed as weight loss at 25 mg/kg, po qd for 3 days relative to control. The data set is classed as organism-based. Set-up: dose 25 mg/kg, route oral. Particulars: in vivo, 72 h. In a few lines: as §2
Consider `COC1=CC(c2ccc[nH]2)=N/C1=C\c1[nH]ccc1Cc1ccc(Cl)cc1`, for which the Activity amounted to 105%.
As to `CCCc1cc(CCC2CCCCC2)c(/C=C2\N=C(c3ccc[nH]3)C=C2OC)[nH]1`, the Activity was determined as 84.5%.
As to `CCCCCCCCc1cc(Cc2ccc(Cl)cc2)c(/C=C2\N=C(c3ccc[nH]3)C=C2OC)[nH]1`, the Activity stood at 93.4%.
The same measure, in the same setting: the value for `CCCc1cc(Cc2ccc(Cl)cc2)c(/C=C2\N=C(c3ccc[nH]3)C=C2OC)[nH]1` was 87.6%.

The test system of another data set is Plasmodium yoelii. The data set is described as follows: Antimalarial activity Plasmodium yoelii infected in CF-1 mouse assessed as reduction of parasitemia at 5 mg/kg, po qd for 3 days administered 24 hrs after infection measured after 24 hrs last dose relative to control. The data set is classed as functional. Set-up: scale not given: the % may be the effect or the level left.
Conditions: not given
In short, it runs like this: as §2
For the compound `COC1=CC(c2ccc[nH]2)=N/C1=C\c1[nH]ccc1Cc1ccc(Cl)cc1`, the Activity turned out to be 38%.
Same read-out and setting: the value for `CCCc1cc(CCC2CCCCC2)c(/C=C2\N=C(c3ccc[nH]3)C=C2OC)[nH]1` was 97%.
`CCCCCCCCc1cc(Cc2ccc(Cl)cc2)c(/C=C2\N=C(c3ccc[nH]3)C=C2OC)[nH]1`: the Activity came out at 72%.
With `CCCc1cc(Cc2ccc(Cl)cc2)c(/C=C2\N=C(c3ccc[nH]3)C=C2OC)[nH]1`, the Activity is on record as 94%.
